Active and inactive are the calls of the source. The rule behind the calls is not given here.
How the values were obtained:
Mus musculus [1] = assay: Antitussive activity in ammonia liquor-induced mouse assessed as number of cough times at 10 mg/kg, po daily for 3 consecutive days administered before ammonia liquor induction measured for 3 mins; type: functional
Outline: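 Mice were dosed for three days, with vehicle 0.5% sodium carboxymethyl cellulose at 0.2 mL/mouse; codeine 10 mg/kg served as positive control. On day 3, 2 h post-dose, each mouse was placed in a glass chamber and exposed for 5 s to 28% NH4OH aerosol nebulised by compressed air at about 400 mmHg. Coughs were counted over 3 min from spray onset; n = 10, mean ± SD.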

Mus musculus [2] = assay: Antitussive activity in ammonia liquor-induced mouse assessed as number of cough times at 5 mg/kg, po daily for 3 consecutive days administered before ammonia liquor induction measured for 3 mins; type: functional
Outline: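 Mice were dosed in 0.5% sodium carboxymethyl cellulose vehicle (0.2 mL/mouse). On day 3, 2 h after dosing, they were placed in a glass chamber and exposed for 5 s to 28% NH₄OH aerosol, nebulized with compressed air at about 400 mmHg. Coughs were counted over 3 min from spray start. Codeine 10 mg/kg was the positive control and vehicle the negative control. n = 10, mean ± SD.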

HL-60 [3] = assay: Antitumor activity against human HL-60 cells at 0.1 uM by MTT assay; type: functional, cell-based
Outline: (§1)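 MTT growth-inhibition assay on human A549, BGC-823, SMMC-7721 and HL-60 cancer cells. Each compound was tested at 1×10^-7, 1×10^-6 and 1×10^-5 mol/L. Percent inhibition was calculated relative to untreated cells.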

BGC-823 [4] = assay: Antitumor activity against human BGC-823 cells at 1 uM by MTT assay; type: functional, cell-based; outline: as §1
A549 [5] = assay: Antitumor activity against human A549 cells at 0.1 uM by MTT assay; type: functional, cell-based; outline: as §1
A549 [6] = assay: Antitumor activity against human A549 cells at 1 uM by MTT assay; type: functional, cell-based; outline: as §1
BGC-823 [7] = assay: Antitumor activity against human BGC-823 cells at 0.1 uM by MTT assay; type: functional, cell-based; outline: as §1
SMMC-7721 [8] = assay: Antitumor activity against human SMMC7721 cells at 0.1 uM by MTT assay; type: functional, cell-based; outline: as §1
HL-60 [9] = assay: Antitumor activity against human HL-60 cells at 1 uM by MTT assay; type: functional, cell-based; outline: as §1
SMMC-7721 [10] = assay: Antitumor activity against human SMMC7721 cells at 1 uM by MTT assay; type: functional, cell-based; outline: as §1
HL-60 [11] = assay: Antitumor activity against human HL-60 cells at 10 uM by MTT assay; type: functional
Outline: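 HL-60 cells were tested by MTT assay at 1×10^-7, 1×10^-6 and 1×10^-5 mol/L of each compound. Percent growth inhibition was calculated relative to untreated cells.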

SMILES: COc1ccc2c3c1O[C@H]1[C@@H](O)C=C[C@H]4[C@@H](C2)N(C)CC[C@@]341 [CODEINE]
- Activity (Mus musculus [1]): 5

SMILES: C[C@H]1CC[C@H]([C@@H](C)[C@H]2CC[C@H]3[C@@H]4CC(=O)[C@H]5C[C@@H](O[C@@H]6O[C@H](CO)[C@@H](O)[C@H](O)[C@H]6O)CC[C@]5(C)[C@H]4CC[C@]23C)N(C)C1 [PUQIETINONOSIDE]
- Activity (Mus musculus [1]): 13
- Activity (Mus musculus [2]): 17
- Activity (HL-60 [3]): inactive
- Activity (BGC-823 [4]): inactive
- Activity (A549 [5]): inactive
- Activity (A549 [6]): inactive
- Activity (BGC-823 [7]): inactive
- Activity (SMMC-7721 [8]): inactive
- Activity (HL-60 [9]): inactive
- Activity (SMMC-7721 [10]): inactive

SMILES: C[C@H]1CC[C@H]([C@@H](C)[C@H]2CC[C@H]3[C@@H]4CC(=O)[C@H]5C[C@@H](O)CC[C@]5(C)[C@H]4CC[C@]23C)NC1
- Activity (Mus musculus [1]): 18
- Activity (Mus musculus [2]): 23
- Activity (HL-60 [3]): inactive
- Activity (BGC-823 [4]): inactive
- Activity (A549 [5]): inactive
- Activity (A549 [6]): inactive
- Activity (BGC-823 [7]): inactive
- Activity (SMMC-7721 [8]): inactive
- Activity (HL-60 [11]): 51%
- Activity (HL-60 [9]): inactive
- Activity (SMMC-7721 [10]): inactive

SMILES: C[C@@H]1CC[C@@H]([C@@H](C)[C@@H]2CC[C@H]3[C@@H]4CC(=O)[C@H]5C[C@@H](O)CC[C@]5(C)[C@H]4CC[C@]23C)N(C)C1 [PUQIETINONE]
- Activity (Mus musculus [1]): 11
- Activity (Mus musculus [2]): 17

SMILES: CC1=C2C[C@H]3[C@@H](CC(=O)[C@H]4C[C@@H](O)CC[C@@]43C)[C@@H]2CC[C@@H]1[C@@H](C)[C@@H]1[C@H](O)C[C@@H](C)CN1C (relative stereo) [PUQIENINE B]
- Activity (Mus musculus [1]): 10
- Activity (Mus musculus [2]): 12
- Activity (HL-60 [3]): inactive
- Activity (BGC-823 [4]): inactive
- Activity (A549 [5]): inactive
- Activity (A549 [6]): inactive
- Activity (BGC-823 [7]): inactive
- Activity (SMMC-7721 [8]): inactive
- Activity (HL-60 [9]): inactive
- Activity (SMMC-7721 [10]): inactive

SMILES: CC1=C2C[C@H]3[C@@H](C[C@@H](O)[C@H]4C[C@@H](O)CC[C@@]43C)[C@@H]2CC[C@@H]1[C@@H](C)[C@@H]1[C@H](O)C[C@@H](C)CN1C (relative stereo) [PUQIENINE A]
- Activity (Mus musculus [1]): 14
- Activity (Mus musculus [2]): 18
- Activity (HL-60 [3]): inactive
- Activity (BGC-823 [4]): inactive
- Activity (A549 [5]): inactive
- Activity (A549 [6]): inactive
- Activity (BGC-823 [7]): inactive
- Activity (SMMC-7721 [8]): inactive
- Activity (HL-60 [9]): inactive
- Activity (SMMC-7721 [10]): inactive
